In ChEMBL document CHEMBL1149415, “Discovery and structure-activity relationship of antagonists of B-cell lymphoma 2 family proteins with chemopotentiation activity in vitro and in vivo” (J Med Chem, 2006):
Active and inactive are the calls of the source. The rule behind the calls is not given here.

Experiments:
Bcl-2-like protein 1 [1] = target: T1, Bcl-2-like protein 1 (Homo sapiens, UniProt Q07817); experiment: Binding affinity to Bcl-XL in 10% human serum by fluorescence polarization assay
Summary of the method: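 Competitive fluorescence polarization: serial compound dilutions compete with 30 nM f-Bad peptide (FITC-labelled) for 60 nM Bcl-XL. Human serum at 10% added to the assay buffer. Duplicate values per determination; Ki calculated.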
Target sequence in this assay (Q07817 whole entry): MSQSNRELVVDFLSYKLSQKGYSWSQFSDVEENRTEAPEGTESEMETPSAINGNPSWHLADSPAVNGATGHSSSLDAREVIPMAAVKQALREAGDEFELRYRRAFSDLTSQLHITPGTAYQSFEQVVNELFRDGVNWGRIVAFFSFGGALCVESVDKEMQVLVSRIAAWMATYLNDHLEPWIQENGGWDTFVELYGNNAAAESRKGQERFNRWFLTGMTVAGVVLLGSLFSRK

Bcl-2-like protein 1 [2] = target: T1, Bcl-2-like protein 1; experiment: Binding affinity to Bcl-XL by fluorescence polarization assay
Target sequence in this assay (Q07817 whole entry): as above

[3] = target: Apoptosis regulator Bcl-2 (Homo sapiens, UniProt P10415); experiment: Binding affinity to Bcl2 by fluorescence polarization assay
Apoptosis regulator Bcl-2, sequence (P10415 whole entry): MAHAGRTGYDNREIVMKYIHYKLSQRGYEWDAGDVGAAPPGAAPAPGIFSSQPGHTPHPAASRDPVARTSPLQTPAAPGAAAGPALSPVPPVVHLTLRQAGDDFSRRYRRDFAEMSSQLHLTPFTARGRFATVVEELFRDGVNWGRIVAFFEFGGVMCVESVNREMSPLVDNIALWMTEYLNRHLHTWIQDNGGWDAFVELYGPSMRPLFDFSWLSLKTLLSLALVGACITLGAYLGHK

Bcl-2-like protein 1 [4] = target: T1, Bcl-2-like protein 1; experiment: Binding affinity to Bcl-XL in 1% human serum by fluorescence polarization assay
Target sequence in this assay (Q07817 whole entry): as the sequence (Q07817 whole entry) above

Bcl-2-like protein 1 [5] = target: T1, Bcl-2-like protein 1; experiment: Activity towards mouse FL5.12 cell line transfected with Bcl-XL in presence of 3% fetal bovine serum; format: functional
Summary of the method: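 Bcl-XL-transfected murine FL5.12 (IL-3 dependent) grown in RPMI with 10% FBS and WEHI-3B conditioned medium as the IL-3 source. Switched to IL-3-depleted, FBS-free medium for 2 days. Then placed in gelatin assay medium (3.4 mg/mL bovine gelatin) or 3% FBS assay medium. Serial compound dilutions added for 24 h. Viability read by MTS or CellTiter-Glo; duplicate values per determination; EC50.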
Target sequence in this assay (Q07817 whole entry): as above

A549 [6] = experiment: Effect on viability of human A549 lung carcinoma cells at 20 uM after 48h by MTS assay in presence of 10% fetal bovine serum; format: functional, cell-based
Summary of the method: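 A549 seeded in DMEM with 5% FBS the day before. Medium removed and UV-C applied (start 32 mJ/cm², halved each step), then compound added in DMEM with 10% FBS. Viability by MTS at 48 h post-exposure, expressed as percent of untreated samples.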

A549 [7] = experiment: Antiproliferative activity against human A549 lung carcinoma cell xenograft tumor model in scid mice in presence of paclitaxel at MTD; format: functional
Summary of the method: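 A549 cells (5 × 10⁶ in 50% Matrigel) inoculated subcutaneously into flank; groups of equal tumor size (N = 10) assigned at ~250 mm³ (day 15). Dosing ip: agent 75 mg/kg/day days 16-36 in 5% Tween 80/20% PEG/75% 0.1 M NaPO₄ pH ~4.0; paclitaxel 30 mg/kg/day days 16, 20, 24. Calipers twice weekly, V = L × W²; %ILS as median time to 1 cm³.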

Bcl-2-like protein 2 = target: T2, Bcl-2-like protein 2 (Homo sapiens, UniProt Q92843); experiment: Binding affinity to Bclw
T2 sequence (Q92843 whole entry): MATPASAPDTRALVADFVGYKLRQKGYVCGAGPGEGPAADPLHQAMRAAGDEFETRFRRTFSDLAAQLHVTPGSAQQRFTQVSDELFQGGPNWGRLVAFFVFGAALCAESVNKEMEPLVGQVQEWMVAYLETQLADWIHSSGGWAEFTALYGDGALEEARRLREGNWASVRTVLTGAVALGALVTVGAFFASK

Albumin = Albumin (Homo sapiens, UniProt P02768); experiment: Binding affinity for human serum albumin domain III
Albumin, sequence (P02768 whole entry, the tested form may be a part): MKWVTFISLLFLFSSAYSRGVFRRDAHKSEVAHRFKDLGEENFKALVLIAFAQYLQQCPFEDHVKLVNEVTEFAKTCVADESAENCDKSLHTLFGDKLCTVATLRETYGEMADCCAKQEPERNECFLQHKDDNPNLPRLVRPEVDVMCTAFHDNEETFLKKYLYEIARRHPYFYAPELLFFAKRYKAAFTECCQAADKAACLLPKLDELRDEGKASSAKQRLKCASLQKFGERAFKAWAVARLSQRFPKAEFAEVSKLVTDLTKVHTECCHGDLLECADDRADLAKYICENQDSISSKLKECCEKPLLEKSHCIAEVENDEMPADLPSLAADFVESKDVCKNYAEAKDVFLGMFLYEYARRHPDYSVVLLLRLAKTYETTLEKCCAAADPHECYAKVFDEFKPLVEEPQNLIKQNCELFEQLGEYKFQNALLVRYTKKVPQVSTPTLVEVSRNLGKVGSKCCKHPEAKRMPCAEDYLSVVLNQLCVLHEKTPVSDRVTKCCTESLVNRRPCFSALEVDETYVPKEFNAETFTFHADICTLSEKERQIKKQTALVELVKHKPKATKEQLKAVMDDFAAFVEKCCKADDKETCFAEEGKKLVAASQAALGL

[8] = target: Induced myeloid leukemia cell differentiation protein Mcl-1 (Homo sapiens, UniProt Q07820); experiment: Binding affinity to Mcl1
Induced myeloid leukemia cell differentiation protein Mcl-1, sequence (Q07820 whole entry): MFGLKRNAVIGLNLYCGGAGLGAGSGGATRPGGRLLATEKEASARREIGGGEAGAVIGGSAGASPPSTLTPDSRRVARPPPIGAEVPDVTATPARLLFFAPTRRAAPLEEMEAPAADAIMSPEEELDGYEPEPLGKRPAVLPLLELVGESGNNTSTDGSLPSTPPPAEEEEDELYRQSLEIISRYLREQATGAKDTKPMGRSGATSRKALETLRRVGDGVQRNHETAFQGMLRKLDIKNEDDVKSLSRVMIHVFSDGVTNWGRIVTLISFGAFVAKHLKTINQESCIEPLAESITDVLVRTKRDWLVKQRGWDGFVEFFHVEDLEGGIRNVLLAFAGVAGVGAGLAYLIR

A549 [9] = experiment: Effect of viability of human A549 lung carcinoma cells at 20uM after 48h by MTS assay in presence of paclitaxel; format: functional, cell-based
Summary of the method: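 A549 seeded in DMEM with 5% FBS the day before. Pretreated 48 h with paclitaxel serial 3-fold dilutions from 20 nM, then coincubated 48 h with paclitaxel plus compound in DMEM with 0.34% gelatin (serum-free). Viability by MTS, normalized to untreated cells.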

Bcl-2-like protein 1 [10] = target: T1, Bcl-2-like protein 1; details: 10 uM
Target sequence in this assay (Q07817 whole entry): as the sequence (Q07817 whole entry) above

Bcl-2-like protein 1 [11] = target: T1, Bcl-2-like protein 1; experiment: Inhibitory activity against Bcl-XL in presence of alpha-1 acid glycoprotein from 1% human serum
Summary of the method: (§1)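 Competitive fluorescence polarization assay: serial compound dilutions compete with 30 nM f-Bad peptide (FITC-labelled) for binding to 60 nM Bcl-XL. Human serum (1%) or individual serum proteins are added to the assay buffer. Protein levels: HSA 0.42 mg/mL, HSA-III 0.146 mg/mL, α1-acid glycoprotein 0.0095 mg/mL. IC50 is calculated from duplicate values per determination.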
Target sequence in this assay (Q07817 whole entry): as above

Bcl-2-like protein 1 [12] = target: T1, Bcl-2-like protein 1; experiment: Inhibitory activity against Bcl-XL in presence of HSA from 1% human serum; summary of the method: as §1
Bcl-2-like protein 1 [13] = target: T1, Bcl-2-like protein 1; experiment: Inhibitory activity against Bcl-XL in presence of HSA3 from 1% human serum
Target sequence in this assay (Q07817 whole entry, looked up): as the sequence (Q07817 whole entry) above

Bcl-2-like protein 1 [14] = target: T1, Bcl-2-like protein 1; experiment: Inhibitory activity against Bcl-XL in presence of 1% human serum; summary of the method: as §1

| Compound | Ki (Bcl-2-like protein 1 [2]) [nM] | Ki [3] [nM] | Ki (Bcl-2-like protein 1 [4]) [nM] | EC50 (Bcl-2-like protein 1 [5]) [nM] | other results |
| --- | --- | --- | --- | --- | --- |
| COc1cc(CCCN(C)C)ccc1-c1ccc(C(=O)NS(=O)(=O)c2ccc(NCCSc3ccccc3)c([N+](=O)[O-])c2)cc1 | 106 | 1230 | 730 | – | Ki (Bcl-2-like protein 1 [1]): 5660 nM |
| CN(C)C(=O)C[C@H](CSc1ccccc1)Nc1ccc(S(=O)(=O)NC(=O)c2ccc(N3CCC(C)(C)CC3)cc2)cc1[N+](=O)[O-] | 3.1 | 75 | 1790 | 15000 | – |
| CC1(C)CCN(c2ccc(C(=O)NS(=O)(=O)c3ccc(N[C@H](CCCCN)CSc4ccccc4)c([N+](=O)[O-])c3)cc2)CC1 | 1 | 231 | 256 | 20800 | – |
| CN(C)CCCC[C@H](CSc1ccccc1)Nc1ccc(S(=O)(=O)NC(=O)c2ccc(N3CCC(C)(C)CC3)cc2)cc1[N+](=O)[O-] | 1.2 | 73 | 174 | 3890 | – |
| COc1cc(CCC(=O)N(C)C)ccc1-c1ccc(C(=O)NS(=O)(=O)c2ccc(NCCSc3ccccc3)c([N+](=O)[O-])c2)cc1 | 38.9 | 400 | 1000 | – | – |
| COc1cc(CCC(=O)N2CCOCC2)ccc1-c1ccc(C(=O)NS(=O)(=O)c2ccc(NCCSc3ccccc3)c([N+](=O)[O-])c2)cc1 | 57.9 | 366 | 790 | – | – |
| O=C(NS(=O)(=O)c1ccc(NCCSc2ccccc2)c([N+](=O)[O-])c1)c1ccc(N2CCOCC2)cc1 | 1080 | > 10000 | > 10000 | – | – |
| COc1cc(CCCN2CCOCC2)ccc1-c1ccc(C(=O)NS(=O)(=O)c2ccc(N[C@H](CCCCN(C)C)CSc3ccccc3)c([N+](=O)[O-])c2)cc1 | < 0.5 | 58.8 | 215 | 6000 | – |
| COc1cc(CCN(C)C)ccc1-c1ccc(C(=O)NS(=O)(=O)c2ccc(NCCSc3ccccc3)c([N+](=O)[O-])c2)cc1 | 665 | 3260 | 998 | – | – |
| COc1cc(CCCN2CCOCC2)ccc1-c1ccc(C(=O)NS(=O)(=O)c2ccc(N[C@H](CCCN(C)C)CSc3ccccc3)c([N+](=O)[O-])c2)cc1 | 0.9 | 317 | 71 | 8600 | – |
| COc1cc(CCCN2CCOCC2)ccc1-c1ccc(C(=O)NS(=O)(=O)c2ccc(NCCSc3ccccc3)c([N+](=O)[O-])c2)cc1 | 10.4 | 402 | 580 | – | Ki (Bcl-2-like protein 1 [1]): 4300 nM |
| CN(C)CC[C@H](CSc1ccccc1)Nc1ccc(S(=O)(=O)NC(=O)c2ccc(N3CCC(C)(C)CC3)cc2)cc1[N+](=O)[O-] | 0.8 | 67 | 360 | 5100 | Activity (A549 [6]): Active; Activity (A549 [7]): 75%; Kd (Bcl-2-like protein 2): 459 nM; Kd (Albumin): 13600 nM; Kd [8]: > 10000 nM; Activity (A549 [9]): Active |
| CC(=O)N1CCN(c2ccc(C(=O)NS(=O)(=O)c3ccc(NCCSc4ccccc4)c([N+](=O)[O-])c3)cc2)CC1 | 894 | > 10000 | 2970 | – | – |
| CN(C)CC[C@@H](CSc1ccccc1)Nc1ccc(S(=O)(=O)NC(=O)c2ccc(N3CCC(C)(C)CC3)cc2)cc1[N+](=O)[O-] | 252 | 1260 | 3850 | 16100 | – |
| CC1(C)CCN(c2ccc(C(=O)NS(=O)(=O)c3ccc(N[C@@H](CCN4CCOCC4)CSc4ccccc4)c([N+](=O)[O-])c3)cc2)CC1 | 75 | 732 | 6050 | 9310 | – |
| CN(C)CCC[C@H](CSc1ccccc1)Nc1ccc(S(=O)(=O)NC(=O)c2ccc(N3CCC(C)(C)CC3)cc2)cc1[N+](=O)[O-] | 2.6 | 92.1 | 728 | 14100 | – |

| Compound | Ki (Bcl-2-like protein 1 [2]) [nM] | Ki [3] [nM] | Ki (Bcl-2-like protein 1 [4]) [nM] | EC50 (Bcl-2-like protein 1 [5]) [nM] | other results |
| --- | --- | --- | --- | --- | --- |
| COc1cc(CCCN2CCOCC2)ccc1-c1ccc(C(=O)NS(=O)(=O)c2ccc(N[C@H](CCN3CCOCC3)CSc3ccccc3)c([N+](=O)[O-])c2)cc1 | < 0.5 | 165 | > 10000 | 2110 | – |
| O=C(NS(=O)(=O)c1ccc(NCCSc2ccccc2)c([N+](=O)[O-])c1)c1ccc(-c2ccc(F)cc2)cc1 | 36 | 433 | 2500 | – | inhibition (Bcl-2-like protein 1 [10]): 1%; IC50 (Bcl-2-like protein 1 [11]): 122 nM; IC50 (Bcl-2-like protein 1 [12]): > 10000 nM; IC50 (Bcl-2-like protein 1 [13]): 6300 nM; IC50 (Bcl-2-like protein 1 [14]): > 10000 nM |
| COc1cc(CC(=O)N(C)C)ccc1-c1ccc(C(=O)NS(=O)(=O)c2ccc(NCCSc3ccccc3)c([N+](=O)[O-])c2)cc1 | 251 | > 10000 | > 10000 | – | – |
| COc1cc(CCCN2CCOCC2)ccc1-c1ccc(C(=O)NS(=O)(=O)c2ccc(N[C@@H](CSc3ccccc3)CC(=O)N(C)C)c([N+](=O)[O-])c2)cc1 | 1.7 | 121 | 1000 | 7630 | – |
| COc1cc(CCCN2CCOCC2)ccc1-c1ccc(C(=O)NS(=O)(=O)c2ccc(N[C@H](CCCCN)CSc3ccccc3)c([N+](=O)[O-])c2)cc1 | 0.8 | 70 | 29.6 | 9000 | – |
| COc1cc(C(=O)N(C)C)ccc1-c1ccc(C(=O)NS(=O)(=O)c2ccc(NCCSc3ccccc3)c([N+](=O)[O-])c2)cc1 | 471 | 1980 | > 10000 | – | – |
| CC1(C)CCN(c2ccc(C(=O)NS(=O)(=O)c3ccc(N[C@H](CCN4CCOCC4)CSc4ccccc4)c([N+](=O)[O-])c3)cc2)CC1 | 1.1 | 55 | > 10000 | 7000 | – |
| COc1cc(CCCO)ccc1-c1ccc(C(=O)NS(=O)(=O)c2ccc(NCCSc3ccccc3)c([N+](=O)[O-])c2)cc1 | 21.5 | 721 | 2960 | – | – |
| COc1cc(CCCN2CCOCC2)ccc1-c1ccc(C(=O)NS(=O)(=O)c2ccc(N[C@H](CCN(C)C)CSc3ccccc3)c([N+](=O)[O-])c2)cc1 | < 0.5 | 116 | 148 | 2080 | Kd (Albumin): 94000 nM |
| COc1cc(CN(C)C)ccc1-c1ccc(C(=O)NS(=O)(=O)c2ccc(NCCSc3ccccc3)c([N+](=O)[O-])c2)cc1 | 426 | 4570 | 1000 | – | – |
| CC(C)(C)OC(=O)N1CCN(c2ccc(C(=O)NS(=O)(=O)c3ccc(NCCSc4ccccc4)c([N+](=O)[O-])c3)cc2)CC1 | 396 | 2880 | 3350 | – | – |
| COc1cc(CCCN2CCOCC2)ccc1-c1ccc(C(=O)NS(=O)(=O)c2ccc(N[C@@H](CCN(C)C)CSc3ccccc3)c([N+](=O)[O-])c2)cc1 | 250 | 2160 | 1140 | 59200 | – |
| CN(C)C(=O)N1CCN(c2ccc(C(=O)NS(=O)(=O)c3ccc(NCCSc4ccccc4)c([N+](=O)[O-])c3)cc2)CC1 | 294 | 3540 | 869 | – | – |
| CC1(C)CCN(c2ccc(C(=O)NS(=O)(=O)c3ccc(NCCSc4ccccc4)c([N+](=O)[O-])c3)cc2)CC1 | 19 | 192 | 652 | – | – |
| O=C(NS(=O)(=O)c1ccc(NCCSc2ccccc2)c([N+](=O)[O-])c1)c1ccc(N2CCNCC2)cc1 | 2520 | – | > 10000 | – | – |
